Results from ChEMBL document CHEMBL1811760, “Structure-activity relationships of C-17-substituted estratriene-3-O-sulfamates as anticancer agents” (J Med Chem, 2011).
Calls of active or inactive are those of the source. The rule behind the calls is not given here.

Columns and labels:
[1] = test system: Mus musculus; assay: Antiangiogenic activity in Matrigel plug implanted C57BL/6J mouse assessed as inhibition of bFGF-induced angiogenesis at 20 mg/kg, po administered 24 hrs after implantation for 4 days measured by FITC-conjugated dextran staining based fluorimetry; format: functional, organism-based; design: dose 20 mg/kg
Outline: (§1)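 Female C57BL/6J mice (6–8 weeks) were injected subcutaneously in the flanks with 0.5 mL ice-cold Matrigel plus 500 ng bFGF. Oral dosing in vehicle (10% THF, 90% PG) ran daily for 4 days, starting 24 h after Matrigel. Groups had five mice. FITC-dextran (0.1 mL of 0.25 mg/mL) was given iv and mice killed 20 min later. Plugs were digested in Dispase 16 h at 37 °C, and supernatant fluorescence read at ex 480/em 520 nm against a FITC-dextran standard curve.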

[2] = test system: Mus musculus; assay: Antiangiogenic activity in Matrigel plug implanted C57BL/6J mouse assessed as inhibition of bFGF-induced angiogenesis at 10 mg/kg, po administered 24 hrs after implantation for 4 days measured by FITC-conjugated dextran staining based fluorimetry; format: functional, organism-based; design: dose 10 mg/kg; outline: as §1
[3] = test system: DU-145; assay: Antiproliferative activity against human DU145 cells after 96 hrs by WST1 assay; format: functional; details: DU-145, 96 h
Outline: (§2)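 Cells were grown in RPMI-1640 with 10% FBS at 37 °C in 5% CO2, then seeded at 5000 cells/well. They were exposed to compound at 10^-9–10^-4 M or vehicle for 96 h. Live cells were read by WST-1 and expressed as percent of mean control, from which GI50 was calculated. Runs were done in triplicate.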

[4] = Growth inhibition of human NCI60 cells; format: functional
[5] = test system: OVCAR-3; assay: Growth inhibition of human OVCAR3 cells; format: functional
[6] = test system: HCT-116; assay: Growth inhibition of human HCT116 cells; format: functional
[7] = test system: SF-539; assay: Growth inhibition of human SF539 cells; format: functional
[8] = test system: UACC-62; assay: Growth inhibition of human UACC62 cells; format: functional
[9] = test system: MDA-MB-231; assay: Antiproliferative activity against estrogen-negative human MDA-MB-231 cells after 96 hrs by WST1 assay; format: functional; details: MDA-MB-231, 96 h; outline: as §2
[10] = test system: MCF7; assay: Antiproliferative activity against estrogen-positive human MCF7 cells; format: functional
[11] = test system: HOP-62; assay: Growth inhibition of human HOP62 cells; format: functional
[12] = test system: SN12C; assay: Growth inhibition of human SN12C cells; format: functional

| SMILES | GI50 [3] [nM] | GI50 [4] [nM] | GI50 [5] [nM] | GI50 [6] [nM] | GI50 [7] [nM] | GI50 [8] [nM] | GI50 [9] [nM] | GI50 [10] [nM] | GI50 [11] [nM] | GI50 [12] [nM] | other results |
| --- | --- | --- | --- | --- | --- | --- | --- | --- | --- | --- | --- |
| CCc1cc2c(cc1OS(N)(=O)=O)CC[C@@H]1[C@@H]2CC[C@]2(C)[C@@H](C(C)=O)CC[C@@H]12 | 62 | 15 | < 10 | < 10 | < 10 | < 10 | 19 | 26 | < 10 | < 10 | Activity [1]: Active; Activity [2]: Active |
| CCc1cc2c(cc1O)CC[C@@H]1[C@@H]2CC[C@]2(C)[C@@H](CCO)CC[C@@H]12 | – | – | – | – | – | – | – | 2520 | – | – | – |
| CCc1cc2c(cc1OS(N)(=O)=O)CC[C@@H]1[C@@H]2CC[C@]2(C)[C@@H](CC(F)F)CC[C@@H]12 | 1810 | 3090 | 3470 | 2820 | 1950 | 4900 | – | – | 3890 | 5370 | – |
| CCc1cc2c(cc1O)CC[C@@H]1[C@@H]2CC[C@]2(C)/C(=C/CO)CC[C@@H]12 | – | – | – | – | – | – | – | 770 | – | – | – |
| CCc1cc2c(cc1OS(N)(=O)=O)CC[C@@H]1[C@@H]2CC[C@]2(C)[C@@H](CCOC)CC[C@@H]12 | 3400 | 4570 | 4070 | 2700 | 5010 | 2340 | – | – | 4900 | 4680 | – |
| CCOC(=O)/C=C1\CC[C@H]2[C@@H]3CCc4cc(OS(N)(=O)=O)c(CC)cc4[C@H]3CC[C@]12C | – | – | – | – | – | – | – | 1850 | – | – | – |
| CCc1cc2c(cc1OS(N)(=O)=O)CC[C@@H]1[C@@H]2CC[C@]2(C)[C@@H](OS(N)(=O)=O)CC[C@@H]12 | – | 18 | < 10 | – | < 10 | < 10 | – | – | < 10 | 28 | – |
| CCc1cc2c(cc1O)CC[C@@H]1[C@@H]2CC[C@]2(C)/C(=C/COC)CC[C@@H]12 | – | – | – | – | – | – | – | > 10000 | – | – | – |
| CCc1cc2c(cc1O)CC[C@@H]1[C@@H]2CC[C@]2(C)[C@@H](COC)CC[C@@H]12 | 25300 | – | – | – | – | – | 9200 | – | – | – | – |
| CCc1cc2c(cc1OS(N)(=O)=O)CC[C@@H]1[C@@H]2CC[C@]2(C)[C@@H](CC(C)=O)CC[C@@H]12 | 160 | – | – | – | – | – | 180 | 320 | – | – | – |
| CCc1cc2c(cc1OS(N)(=O)=O)CC[C@@H]1[C@@H]2CC[C@]2(C)/C(=C/CO)CC[C@@H]12 | – | 490 | 230 | 270 | 220 | 470 | – | 10000 | 420 | 580 | – |
| CCc1cc2c(cc1O)CC[C@@H]1[C@@H]2CC[C@]2(C)[C@@H](CCF)CC[C@@H]12 | 3400 | – | – | – | – | – | – | – | – | – | – |
| CCc1cc2c(cc1O)CC[C@@H]1[C@@H]2CC[C@]2(C)[C@@H](CC(C)=O)CC[C@@H]12 | 18900 | – | – | – | – | – | – | 5790 | – | – | – |
| CCc1cc2c(cc1O)CC[C@@H]1[C@@H]2CC[C@]2(C)[C@@H](CC(F)F)CC[C@@H]12 | 60000 | – | – | – | – | – | – | – | – | – | – |
| CCc1cc2c(cc1O)CC[C@@H]1[C@@H]2CC[C@]2(C)/C(=C\CO)CC[C@@H]12 | – | – | – | – | – | – | – | 670 | – | – | – |
| CCc1cc2c(cc1O)CC[C@@H]1[C@@H]2CC[C@]2(C)[C@@H](CCOC)CC[C@@H]12 | – | – | – | – | – | – | – | 24800 | – | – | – |
| CCOC(=O)/C=C1\CC[C@H]2[C@@H]3CCc4cc(O)c(CC)cc4[C@H]3CC[C@]12C | – | – | – | – | – | – | – | 30600 | – | – | – |

| SMILES | GI50 [3] [nM] | GI50 [4] [nM] | GI50 [5] [nM] | GI50 [6] [nM] | GI50 [7] [nM] | GI50 [8] [nM] | GI50 [9] [nM] | GI50 [10] [nM] | GI50 [11] [nM] | GI50 [12] [nM] | other results |
| --- | --- | --- | --- | --- | --- | --- | --- | --- | --- | --- | --- |
| COc1cc2c(cc1O)CC[C@@H]1[C@@H]2CC[C@]2(C)[C@@H](C(C)=O)CC[C@@H]12 | 300 | – | – | – | – | – | 390 | – | – | – | – |
| CCOC(=O)C[C@H]1CC[C@H]2[C@@H]3CCc4cc(O)c(CC)cc4[C@H]3CC[C@]12C | – | – | – | – | – | – | – | 26400 | – | – | – |
| CCc1cc2c(cc1OS(N)(=O)=O)CC[C@@H]1[C@@H]2CC[C@]2(C)[C@@H](CCF)CC[C@@H]12 | 780 | 6310 | 22900 | 3390 | 5250 | 3890 | – | – | 3720 | 7590 | – |
| COc1cc2c(cc1OS(N)(=O)=O)CC[C@@H]1[C@@H]2CC[C@]2(C)[C@@H](C(C)=O)CC[C@@H]12 | 46 | – | – | – | – | – | 48 | – | – | – | – |
| CCOC(=O)/C=C1/CC[C@H]2[C@@H]3CCc4cc(O)c(CC)cc4[C@H]3CC[C@]12C | – | – | – | – | – | – | – | 31100 | – | – | – |
| COc1cc2c(cc1O)CC[C@@H]1[C@@H]2CC[C@]2(C)[C@@H](CC(C)=O)CC[C@@H]12 | 2400 | – | – | – | – | – | – | – | – | – | – |
| CCc1cc2c(cc1OS(N)(=O)=O)CC[C@@H]1[C@@H]2CC[C@]2(C)[C@@H](CCOS(N)(=O)=O)CC[C@@H]12 | – | – | – | – | – | – | – | 5640 | – | – | – |
| COc1cc2c(cc1OS(N)(=O)=O)CC[C@@H]1[C@@H]2CC[C@]2(C)[C@@H](CC(C)O)CC[C@@H]12 (some centres not stated) | 140 | 28 | < 10 | 25 | 23 | < 10 | 140 | – | 48 | 52 | – |
| CCc1cc2c(cc1OS(N)(=O)=O)CC[C@@H]1[C@@H]2CC[C@]2(C)[C@@H](COC)CC[C@@H]12 | 330 | 42 | < 10 | 22 | < 10 | – | 530 | – | 45 | 72 | – |
| CCc1cc2c(cc1OS(N)(=O)=O)CC[C@@H]1[C@@H]2CC[C@]2(C)[C@@H](COS(N)(=O)=O)CC[C@@H]12 | 290 | 85 | 19 | 38 | 56 | 22 | 430 | – | 61 | 309 | – |
| COc1cc2c(cc1OS(N)(=O)=O)CC[C@@H]1[C@@H]2CC[C@]2(C)[C@@H](C/C(C)=N\O)CC[C@@H]12 | 2090 | – | – | – | – | – | 2350 | – | – | – | – |
| CCc1cc2c(cc1OS(N)(=O)=O)CC[C@@H]1[C@@H]2CC[C@]2(C)[C@@H](CCO)CC[C@@H]12 | – | 1730 | 11500 | 270 | 350 | 2890 | – | < 500 | 250 | 2450 | – |
| CCc1cc2c(cc1O)CC[C@@H]1[C@@H]2CC[C@]2(C)[C@@H](CC#N)CC[C@@H]12 | – | – | – | – | – | – | – | > 100000 | – | – | – |
| CCOC(=O)C[C@H]1CC[C@H]2[C@@H]3CCc4cc(OS(N)(=O)=O)c(CC)cc4[C@H]3CC[C@]12C | – | 520 | 220 | 350 | 220 | 450 | – | 4190 | 590 | 630 | – |
| CCc1cc2c(cc1O)CC[C@@H]1[C@@H]2CC[C@]2(C)[C@@H](C(C)=O)CC[C@@H]12 | 2000 | – | – | – | – | – | – | – | – | – | – |
| CCc1cc2c(cc1O)CC[C@@H]1[C@@H]2CC[C@]2(C)[C@@H](CO)CC[C@@H]12 | 10100 | – | – | – | – | – | 6300 | – | – | – | – |
